In ChEMBL document CHEMBL3763071, “Selective Human Estrogen Receptor Partial Agonists (ShERPAs) for Tamoxifen-Resistant Breast Cancer” (J Med Chem, 2016):
Calls of active or inactive are those of the source. The calls are words filed in the database; no cut-off is given here.

How the values were obtained:
Estrogen receptor [1] = molecular target: T1, Estrogen receptor (Homo sapiens, UniProt P03372); experiment: Agonist activity at estrogen receptor alpha in human MCF7:WS8 cells after 18 hrs by dual luciferase reporter assay; assay type: cell-based
T1 sequence (P03372 whole entry): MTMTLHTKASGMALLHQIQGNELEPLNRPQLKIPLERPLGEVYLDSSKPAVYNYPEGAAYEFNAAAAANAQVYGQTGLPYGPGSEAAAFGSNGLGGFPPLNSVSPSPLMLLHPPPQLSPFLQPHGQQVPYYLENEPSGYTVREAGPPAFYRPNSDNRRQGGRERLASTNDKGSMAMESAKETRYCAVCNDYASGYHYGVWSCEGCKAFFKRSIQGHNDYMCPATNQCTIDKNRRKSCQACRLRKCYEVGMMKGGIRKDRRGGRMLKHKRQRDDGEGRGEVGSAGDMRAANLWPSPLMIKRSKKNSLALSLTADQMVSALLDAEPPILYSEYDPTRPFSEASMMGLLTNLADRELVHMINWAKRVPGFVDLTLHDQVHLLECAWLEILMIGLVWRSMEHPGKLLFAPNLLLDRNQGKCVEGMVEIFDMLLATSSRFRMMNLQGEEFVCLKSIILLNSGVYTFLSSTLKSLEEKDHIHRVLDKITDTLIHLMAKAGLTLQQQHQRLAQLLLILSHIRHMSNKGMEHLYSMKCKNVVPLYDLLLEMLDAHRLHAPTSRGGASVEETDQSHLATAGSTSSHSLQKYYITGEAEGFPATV

[2] = (§1) Antiproliferative activity against tamoxifen resistant human MCF7:5C cells assessed as inhibition of cell growth at 1 nM after 9 days by MTS assay; assay type: functional; conditions: 216 h
Outline: (§2)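 Tamoxifen-resistant MCF-7:5C cells (long-term estrogen-deprived MCF-7:ws8, phenol red-free RPMI with charcoal-dextran FBS) seeded 5000/well overnight, treated at 1, 10 or 100 nM with renewal every 3 days. […] Triplicates in at least three passages.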

[3] = (§3) Antiproliferative activity against tamoxifen resistant human MCF7:5C cells assessed as inhibition of cell growth at 100 nM after 9 days by MTS assay; assay type: functional; conditions: 216 h; outline: as §2
[4] = Cytotoxicity against human MCF7:WS8 cells at 0.1 to 1 uM after 3 days by MTT assay; assay type: cell-based; conditions: mcf7:ws8, 72 h
[5] = (§4) Antiproliferative activity against tamoxifen resistant human MCF7:5C cells assessed as inhibition of cell growth at 10 nM after 9 days by MTS assay; assay type: functional; conditions: 216 h; outline: as §2
MCF7:5C [6] = experiment: as §1; assay type: functional; outline: as §2
MCF7:5C [7] = experiment: as §4; assay type: functional; outline: as §2
T47D:A18 = experiment: Antitumor activity against tamoxifen resistant human T47D:A18 cells overexpressing PKC-alpha xenografted into BALB/c athymic mouse assessed as reduction in tumor size at 100 mg/kg administered via oral gavage daily measured upto 2 weeks; assay type: functional, organism-based
Outline: (§5)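 T47D:A18/PKCα xenografts established 12 weeks before dosing. Compound given orally at 100 mg/kg daily for 2 weeks in 0.1% Tween 80/10% PEG400/0.5% CMC, plus drinking water replaced by hydrogel suspension at 0.25 mg/mL. Tumor area (length/2 × width/2 × π) by calipers weekly; uteri excised and weighed at sacrifice (control n = 4, treated n = 6).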

Estrogen receptor [8] = molecular target: T1, Estrogen receptor; experiment: Partial agonist activity at ERalpha in human MCF7:WS8 cells after 18 hrs by luciferase reporter gene assay; assay type: cell-based
Outline: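 MCF-7:ws8 cells kept in stripped medium 3 days, then transiently co-transfected (6 h) with 3×ERE-firefly luciferase and pRL-TK Renilla plasmids. […] EC50 and Emax derived; mean ± s.e.m. from at least three passages.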

[9] = molecular target: T2, Estrogen receptor (Homo sapiens) (UniProt P03372); experiment: Partial agonist activity at biotinylated ERalpha LBD (unknown origin) assessed as inhibition of E2-induced SRC3 coactivator recruitment after 1 hr by TR-FRET assay
T2 sequence (whole entry): T1 sequence (P03372 whole entry)

[10] = molecular target: T2, Estrogen receptor (Homo sapiens); experiment: Partial agonist activity at biotinylated ERalpha LBD (unknown origin) assessed as increase in SRC3 coactivator recruitment after 1 hr by TR-FRET assay
Outline: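 Biotinylated ERα LBD (1 nM) premixed with streptavidin-terbium (0.25 nM). Fluorescein-labelled SRC3 was titrated with ligand at 20 μM. Incubation ran 1 h at room temperature in the dark. Read-out was TR-FRET: excitation 340 nm, emission 495 and 520 nm, 100-μs delay. Background from parallel wells without LBD was subtracted, and signal was plotted against log SRC3.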

[11] = molecular target: T2, Estrogen receptor (Homo sapiens); experiment: Antagonist activity at ERalpha in human MCF7:WS8 cells assessed as E2-induced ERE activation after 18 hrs by luciferase reporter gene assay; assay type: cell-based
Outline: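 ERE-luciferase reporter in MCF-7:ws8 cells held in stripped medium 3 days, co-transfected with 3×ERE (Xenopus vitellogenin A2)-firefly luciferase and pRL-TK Renilla plasmids for 6 h. […] Average of three passages.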

MCF7:5C [12] = experiment: as §3; assay type: functional; outline: as §2
[13] = molecular target: T2, Estrogen receptor (Homo sapiens); experiment: Partial agonist activity at estrogen receptor alpha in human MCF7:WS8 cells at 100 nM after 6 hrs in presence of 100 nM GPR30 inhibitor G15 by luciferase reporter gene assay; assay type: cell-based
Mus musculus = experiment: Toxicity in BALB/c athymic mouse xenografted with tamoxifen-resistant human T47D:A18 cells overexpressing PKC-alpha assessed as uterine weight at 100 mg/kg administered via oral gavage daily; assay type: organism-based; conditions: in vivo; outline: as §5

In the case of Cc1ccc(C(=O)c2c(-c3ccc(O)cc3)sc3cc(O)ccc23)cc1, the EC50 (Estrogen receptor [1]; read-out: EC50) is reported as 2.6 nM, the inhibition at 0.001 µM [2] is reported as 11.5% and the inhibition at 0.1 µM [3] is reported as 109%. The Activity [4] was “Non-toxic” and the inhibition at 0.01 µM [5] was 60.2%.
For Cc1ccc(C(=O)c2sc3cc(O)ccc3c2-c2ccc(F)cc2)cc1, the EC50 (Estrogen receptor [1]; read-out: EC50) was 717 nM, the inhibition at 0.001 µM [2] was 13.3% and the inhibition at 0.1 µM [3] was 110%. For the same compound, the Activity [4] was “Non-toxic” and the inhibition at 0.01 µM [5] was 7.4%.
O=C(c1ccc(O)cc1)c1sc2cc(O)ccc2c1-c1ccc(F)cc1 showed an EC50 (Estrogen receptor [1]; read-out: EC50) of 0.2 nM, an inhibition at 0.001 µM [2] of 95.4% and an inhibition at 0.1 µM [3] of 100%. For the same compound, the Activity [4] was “Non-toxic” and the inhibition at 0.01 µM [5] was 99.8%.
In the case of Oc1ccc2c(-c3ccc(F)cc3)c(Oc3ccc(F)c(F)c3)sc2c1, the EC50 (Estrogen receptor [1]; read-out: EC50) is reported as 33.4 nM, the inhibition (MCF7:5C [6]) is reported as “inactive” and the inhibition at 0.1 µM [3] is reported as 84.6%. For the same compound, the Activity [4] was “Non-toxic” and the inhibition (MCF7:5C [7]) was “inactive”.
Work on O=C(c1sc2cc(O)ccc2c1-c1ccc(F)cc1)C1CCCCC1 yielded an EC50 (Estrogen receptor [1]; read-out: EC50) of 1 nM, an inhibition at 0.001 µM [2] of 21.4% and an inhibition at 0.1 µM [3] of 147%. The Activity [4] was “Non-toxic” and the inhibition at 0.01 µM [5] was 134%.
In the case of C#Cc1ccc(C(=O)c2sc3cc(O)ccc3c2-c2ccc(F)cc2)cc1, the EC50 (Estrogen receptor [1]; read-out: EC50) is reported as 5.3 nM, the inhibition at 0.001 µM [2] is reported as 31.4% and the Activity (T47D:A18) is reported as “Active”. For the same compound, the inhibition at 0.1 µM [3] was 85.6%, the Activity [4] was “Non-toxic” and the EC50 (Estrogen receptor [8]) was 5.3 nM. The Activity [9] was “Active”, the inhibition at 0.01 µM [5] was 79.9% and the Activity [10] was “Active”. The inhibition [11] was “Dose-dependent effect”.
For O=C(c1ccc(C(F)(F)F)cc1)c1c(-c2ccc(F)cc2)sc2cc(O)ccc12, the EC50 (Estrogen receptor [1]; read-out: EC50) was 61.5 nM, the inhibition at 0.001 µM [2] was 55.6% and the inhibition at 0.1 µM [3] was 108%. The Activity [4] was “Non-toxic” and the inhibition at 0.01 µM [5] was 69.7%.
N#Cc1ccc(C(=O)c2sc3cc(O)ccc3c2-c2ccc(F)cc2)cc1 showed an EC50 (Estrogen receptor [1]; read-out: EC50) of 58.7 nM, an inhibition at 0.001 µM [2] of 2% and an inhibition at 0.1 µM [3] of 64.2%. The Activity [4] was “Non-toxic”.
In the case of O=C(c1ccc(OCCN2CCCCC2)cc1)c1c(-c2ccc(O)cc2)sc2cc(O)ccc12 [RALOXIFENE], the inhibition (MCF7:5C [6]) is reported as “inactive”, the inhibition (MCF7:5C [12]) is reported as “inactive” and the Activity [4] is reported as “Non-toxic”. The inhibition (MCF7:5C [7]) was “inactive”.
In the case of Oc1ccc2cc(-c3ccc(F)cc3)sc2c1, the EC50 (Estrogen receptor [1]) is reported as “Not Active”.
In the case of Oc1ccc(Oc2sc3cc(O)ccc3c2-c2ccc(F)cc2)cc1 [TTC-352], the EC50 (Estrogen receptor [1]; read-out: EC50) is reported as 0.8 nM, the inhibition at 0.001 µM [2] is reported as 50.6% and the Activity [13] is reported as “Active”. The inhibition at 0.1 µM [3] was 123%, the Activity [4] was “Non-toxic” and the EC50 (Estrogen receptor [8]) was 0.8 nM. For the same compound, the Activity [9] was “Active”, the inhibition at 0.01 µM [5] was 104% and the Activity [10] was “Active”. The inhibition [11] was “Dose-dependent effect”.
For O=C(c1sc2cc(O)ccc2c1-c1ccc(F)cc1)C1CC1, the EC50 (Estrogen receptor [1]; read-out: EC50) was 13.9 nM, the inhibition (MCF7:5C [6]) was “inactive” and the inhibition at 0.1 µM [3] was 146%. For the same compound, the Activity [4] was “Non-toxic” and the inhibition at 0.01 µM [5] was 79.6%.
For O=C(c1ccc(C(F)(F)F)cc1)c1c(-c2ccc(Cl)cc2)sc2cc(O)ccc12, the EC50 (Estrogen receptor [1]; read-out: EC50) was 121 nM, the inhibition (MCF7:5C [6]) was “inactive” and the inhibition (MCF7:5C [12]) was “inactive”. For the same compound, the Activity [4] was “Non-toxic” and the inhibition (MCF7:5C [7]) was “inactive”.
For Oc1ccc2c(-c3ccc(F)cc3)csc2c1, the EC50 (Estrogen receptor [1]) was “Not Active”.
In the case of CS(=O)(=O)c1ccc(C(=O)c2sc3cc(O)ccc3c2-c2ccc(F)cc2)cc1, the EC50 (Estrogen receptor [1]; read-out: EC50) is reported as 436 nM, the inhibition (MCF7:5C [6]) is reported as “inactive” and the inhibition at 0.1 µM [3] is reported as 18.9%. For the same compound, the Activity [4] was “Non-toxic” and the inhibition (MCF7:5C [7]) was “inactive”.
In the case of O=C(c1ccc(F)cc1)c1sc2cc(O)ccc2c1-c1ccc(F)cc1, the EC50 (Estrogen receptor [1]; read-out: EC50) is reported as 18.5 nM, the inhibition (MCF7:5C [6]) is reported as “inactive” and the inhibition at 0.1 µM [3] is reported as 131%. For the same compound, the Activity [4] was “Non-toxic” and the inhibition at 0.01 µM [5] was 32.4%.
In the case of Oc1ccc(Oc2c(-c3ccc(F)cc3)sc3cc(O)ccc23)cc1, the EC50 (Estrogen receptor [1]; read-out: EC50) is reported as 6.2 nM, the inhibition (MCF7:5C [6]) is reported as “inactive” and the inhibition (MCF7:5C [12]) is reported as “inactive”. The Activity [4] was “Non-toxic” and the inhibition (MCF7:5C [7]) was “inactive”.
In the case of O=C(c1ccc(C(F)(F)F)cc1)c1sc2cc(O)ccc2c1-c1ccc(F)cc1, the EC50 (Estrogen receptor [1]; read-out: EC50) is reported as 5.2 nM, the inhibition (MCF7:5C [6]) is reported as “inactive” and the Activity (Mus musculus) is reported as “Non-toxic”. The Activity (T47D:A18) was “Active”, the inhibition at 0.1 µM [3] was 88.6% and the Activity [4] was “Non-toxic”. It also gave an inhibition at 0.01 µM [5] of 15.4%.
For CN(C)c1ccc(C(=O)c2sc3cc(O)ccc3c2-c2ccc(F)cc2)cc1, the EC50 (Estrogen receptor [1]; read-out: EC50) was 30.6 nM, the inhibition at 0.001 µM [2] was 4.1% and the inhibition at 0.1 µM [3] was 111%. The Activity [4] was “Non-toxic” and the inhibition at 0.01 µM [5] was 15.1%.
In the case of Oc1ccc2c(-c3ccc(F)cc3)c(Oc3ccc(Cl)cc3)sc2c1, the EC50 (Estrogen receptor [1]; read-out: EC50) is reported as 76.1 nM, the inhibition (MCF7:5C [6]) is reported as “inactive” and the inhibition at 0.1 µM [3] is reported as 30.7%. The Activity [4] was “Non-toxic”, the EC50 (Estrogen receptor [8]) was 76.1 nM and the inhibition (MCF7:5C [7]) was “inactive”. The inhibition [11] was “Dose-dependent effect”.
With Oc1ccc2c(-c3ccc(F)cc3)c(Oc3ccc(F)cc3)sc2c1 the EC50 (Estrogen receptor [1]; read-out: EC50) was 36.8 nM, the inhibition (MCF7:5C [6]) was “inactive” and the inhibition at 0.1 µM [3] was 86.6%. For the same compound, the Activity [4] was “Non-toxic” and the inhibition (MCF7:5C [7]) was “inactive”.
